An excerpt weighted towards active compounds, which were near 2.4% of everything screened.
TPT1 inh = Candida albicans TPT1 enzyme inhibitors, primary screen, biochemical, fluorescence polarization; recombinant caTPT1, FP RNA substrate dephosphorylation; 300,000 tested, 0.81% active; inhibition, % at 5 µM;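 active means inhibition above the mean of all tested compounds plus 3 SD, set per screening campaign, cut at about 24% in these data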;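 further: plate controls were DMSO alone for no effect and ferristatin control at 100 nM for full effect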
HNF4A DNA FP = change in binding of human HNF4A to DNA, primary screen, biochemical, fluorescence polarization, FITC-DNA | Hepatocyte nuclear factor 4-alpha (Homo sapiens), P41235 | 1 h | activity change, % at 10 µM | 360,000 tested, 0.3% active; in the data active means activity change above about 30%, passing the limit was not always enough
Rin1-Abl PPI inh = inhibitors of Rin1-Abl protein binding, primary screen, biochemical, TR-FRET; Tyrosine-protein kinase ABL1 (Homo sapiens) + Ras and Rab interactor 1 (Homo sapiens), …; inhibition, % at 7.35 µM; 360,000 tested, 0.4% active; in the data active means inhibition above about 5%, passing the limit was not always enough
Neddyl block = inhibitors of cullin neddylation, primary screen, biochemical, TR-FRET, uHTS, NAE and Ubc12; 360,000 tested, 0.58% active; inhibition, % at 25 µM; AID 651699, 2012; NEDD8-conjugating enzyme Ubc12 (Homo sapiens) + NEDD8-activating enzyme E1 regulatory …; in the data active means inhibition above about 36%
Rpn11 inh = Rpn11 (PSMD14) deubiquitinase inhibitors, primary screen, biochemical, fluorescence polarization, uHTS; AID 588493, 2011; inhibition, % at 20 µM; human 26S proteasome, Ub4-pepOG fluorescence polarization; 20S core pre-blocked with epoxomicin; 360,000 tested, 0.59% active; 26S proteasome non-ATPase regulatory subunit 14 (Homo sapiens), O00487;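 active means inhibition at 20 µM, scaled to each plate's controls, above about 33%, limit read from the data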
Target sequence (O00487 whole entry, looked up): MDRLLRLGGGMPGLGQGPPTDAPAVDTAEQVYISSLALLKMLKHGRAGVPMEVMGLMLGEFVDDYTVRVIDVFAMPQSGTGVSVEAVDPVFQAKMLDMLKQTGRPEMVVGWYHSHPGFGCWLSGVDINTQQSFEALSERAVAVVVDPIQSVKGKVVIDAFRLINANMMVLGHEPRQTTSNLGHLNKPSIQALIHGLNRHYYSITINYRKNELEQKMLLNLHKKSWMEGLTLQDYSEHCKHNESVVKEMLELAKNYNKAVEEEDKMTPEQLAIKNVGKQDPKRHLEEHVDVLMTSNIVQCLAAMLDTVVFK
CSN deneddyl inh = inhibitors of CSN-mediated cullin deneddylation, primary screen, biochemical, fluorescence polarization, uHTS. COP9 signalosome complex subunit 5 (Homo sapiens), Q92905. Purified CSN, SCF-Nedd8-OG deneddylation. inhibition, % at 12.5 µM. 360,000 tested, 0.38% active;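 active means pattern-corrected inhibition above about 35%, with an unprinted fluorescence ratio check between 0.5 and 1.5, limit read from the data, passing the limit was not always enough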;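 further: 0% = enzyme with substrate and 100% = substrate without enzyme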
Target sequence (Q92905 whole entry, looked up, one chain of several): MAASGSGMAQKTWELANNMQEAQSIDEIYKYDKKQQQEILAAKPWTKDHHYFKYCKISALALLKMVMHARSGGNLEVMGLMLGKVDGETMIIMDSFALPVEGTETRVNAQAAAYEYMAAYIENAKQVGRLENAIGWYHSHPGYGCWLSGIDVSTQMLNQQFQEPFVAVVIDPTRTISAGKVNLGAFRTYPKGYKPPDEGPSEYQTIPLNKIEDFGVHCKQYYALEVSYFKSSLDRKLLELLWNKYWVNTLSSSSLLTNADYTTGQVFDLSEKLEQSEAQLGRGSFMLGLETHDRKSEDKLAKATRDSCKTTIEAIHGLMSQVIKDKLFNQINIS
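Assay system: Purified human Csn5 enzyme expressed in HEK293T cells | Amount: Enzyme 0.24 nM | Measured by: Fluorescence polarization readout | Medium: Tris/NaCl/DTT buffer, pH 7.5 | Compound dosing: One concentration, 12.5 µM, 0.25% DMSO | Times: 90 min incubation of compound, enzyme and substrate at room temperature | Control set: no-enzyme wells high, enzyme-with-substrate wells low | Read-out: % inhibition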
* hit, by the source's call; ! = repeats disagree.

Results for C[n+]1cccc2cccc([O-])c21 ?
HNF4A DNA FP: -17; Rin1-Abl PPI inh: -22; Neddyl block: 55*; Rpn11 inh: -56; CSN deneddyl inh: 30

Results for CC(=O)c1cccc(-c2ccnc3c2CC(C(=O)NCc2ccccc2)O3)c1 (configuration not stated) ?
HNF4A DNA FP: -2; Rin1-Abl PPI inh: -2; Neddyl block: -4; Rpn11 inh: 1; CSN deneddyl inh: 1

Results for O=C(O)CC[C@@H](C(=O)O)N1C(=O)c2ccccc2C1=O ?
TPT1 inh: -2; HNF4A DNA FP: -2; Rin1-Abl PPI inh: -5; Neddyl block: -6; Rpn11 inh: 1; CSN deneddyl inh: -5

How did COc1ccccc1CC(=O)Nc1ccc(O)cc1C(=O)O do in these assays?
TPT1 inh: -2; HNF4A DNA FP: -2; Rin1-Abl PPI inh: 1; Neddyl block: 40*; Rpn11 inh: -1; CSN deneddyl inh: 1

What do the screens show for `c1cncc(-c2nnc(-c3cccs3)o2)c1`?
TPT1 inh: 0; HNF4A DNA FP: 0; Rin1-Abl PPI inh: -3; Neddyl block: 52*; Rpn11 inh: -6; CSN deneddyl inh: 9

How did COc1ccc2oc(C(=O)Nc3nccs3)c(C)c2c1 do in these assays?
TPT1 inh: -4; HNF4A DNA FP: 0; Rin1-Abl PPI inh: -10; Neddyl block: -78; Rpn11 inh: 2; CSN deneddyl inh: 0

What do the screens show for `NC(CS(=O)O)C(=O)O` (configuration not stated)?
TPT1 inh: -1; HNF4A DNA FP: 0; Rin1-Abl PPI inh: 4; Neddyl block: -7; Rpn11 inh: 5; CSN deneddyl inh: 0

Results for CCn1c(SCC(=O)Nc2nccs2)nnc1-c1ccc(C)cc1 ?
TPT1 inh: 1; HNF4A DNA FP: 1; Rin1-Abl PPI inh: 9; Neddyl block: 6; CSN deneddyl inh: 0

What do the screens show for `CC(C)Cc1ccc(CN2CCCC(NC(=O)CSc3nncn3C)C2)cc1` (configuration not stated)?
TPT1 inh: 1; HNF4A DNA FP: 4; Rin1-Abl PPI inh: -1; Neddyl block: -3; Rpn11 inh: -3; CSN deneddyl inh: -4

What do the screens show for `COc1ccc(C(=O)c2nccc3cc(OC)c(OC)cc23)cc1OC`?
HNF4A DNA FP: -2; Rin1-Abl PPI inh: 14*; Neddyl block: -41; Rpn11 inh: -2; CSN deneddyl inh: 18

Results for Cc1ccc(NC(=O)c2cc(-c3ccco3)nc3ccccc23)cc1S(=O)(=O)N1CCOCC1 ?
TPT1 inh: 12; HNF4A DNA FP: -24; Rin1-Abl PPI inh: 3; Neddyl block: -6; Rpn11 inh: 14; CSN deneddyl inh: 37*

Results for CCn1c(C)nc2cc(C(=O)N/N=C/c3ccc(OC)c(O)c3)ccc21 ?
TPT1 inh: 0; HNF4A DNA FP: 3; Rin1-Abl PPI inh: -4; Neddyl block: 6; Rpn11 inh: -7; CSN deneddyl inh: -5

How did COc1ccccc1C1CC(c2ccccc2)Nc2ncnn21 (configuration not stated) do in these assays?
TPT1 inh: -3; HNF4A DNA FP: 4; Rin1-Abl PPI inh: 1; Neddyl block: 6; Rpn11 inh: -10; CSN deneddyl inh: -3

Results for CCN1CCN(S(=O)(=O)c2ccc3c4c(cccc24)C(=O)N3CC)CC1 ?
HNF4A DNA FP: 0; Rin1-Abl PPI inh: -2; Neddyl block: 58*; Rpn11 inh: -5; CSN deneddyl inh: 0

What do the screens show for `Cc1cc(NC(=O)c2cc(-c3cccc(Cl)c3)on2)no1`?
TPT1 inh: -2; HNF4A DNA FP: -1; Rin1-Abl PPI inh: -6; Neddyl block: 2; Rpn11 inh: 2; CSN deneddyl inh: 0

What do the screens show for `Cc1cc(C(=O)CCC(=O)N(C)CC(=O)Nc2c(Cl)cccc2Cl)c(C)s1`?
TPT1 inh: 0; HNF4A DNA FP: 4; Rin1-Abl PPI inh: 2; Neddyl block: 3; Rpn11 inh: -4; CSN deneddyl inh: 90*

What do the screens show for `COc1cc2ccccc2cc1C(=O)OCC(=O)N(C)c1c(N)n(Cc2ccccc2)c(=O)[nH]c1=O`?
TPT1 inh: 1; HNF4A DNA FP: 1; Rin1-Abl PPI inh: -4; Neddyl block: 49*; Rpn11 inh: 6; CSN deneddyl inh: -5

What do the screens show for `O=C(NCc1ccccc1)C(=O)NCC1OCCN1S(=O)(=O)c1ccc([N+](=O)[O-])cc1` (configuration not stated)?
TPT1 inh: -2; HNF4A DNA FP: 32*; Rin1-Abl PPI inh: -6; Neddyl block: -39; Rpn11 inh: -2; CSN deneddyl inh: 4

What do the screens show for `O=C(/C=C/c1cccc([N+](=O)[O-])c1)NCCSCc1cccc(Cl)c1`?
TPT1 inh: 2; HNF4A DNA FP: 3; Rin1-Abl PPI inh: 0; Neddyl block: -16; Rpn11 inh: 2; CSN deneddyl inh: -4

What do the screens show for `CCCn1c(N)c(N(CCOC)C(=O)c2cccc(Cl)c2)c(=O)[nH]c1=O`?
TPT1 inh: -2; HNF4A DNA FP: -4; Rin1-Abl PPI inh: 2; Neddyl block: -7; Rpn11 inh: -3; CSN deneddyl inh: 2

How did Cn1cccc1/C=C1\SC(=O)N(c2ccccc2)C1=O do in these assays?
TPT1 inh: 24; HNF4A DNA FP: 3; Rin1-Abl PPI inh: -5; Neddyl block: -14; Rpn11 inh: 3; CSN deneddyl inh: 43*

How did O=C(N/N=C/c1ccc(O)c(O)c1O)/C(=C/c1ccc([N+](=O)[O-])cc1)NC(=O)c1ccccc1 do in these assays?
TPT1 inh: -7; HNF4A DNA FP: -1; Rin1-Abl PPI inh: 15*; Neddyl block: -41; Rpn11 inh: 18; CSN deneddyl inh: 3

What do the screens show for `O=C(Cc1ccccc1)NCC(=O)OCC(=O)c1ccc(Cl)cc1`?
TPT1 inh: -2; HNF4A DNA FP: 0; Rin1-Abl PPI inh: 0; Neddyl block: -4; Rpn11 inh: -3; CSN deneddyl inh: 0

How did CC1(C)Oc2ccc3ccc(=O)oc3c2CC1O (configuration not stated) do in these assays?
TPT1 inh: 3; HNF4A DNA FP: -2; Rin1-Abl PPI inh: 1; Neddyl block: 55*; Rpn11 inh: -3; CSN deneddyl inh: 2

What do the screens show for `O=C(O)C1CCN(Cc2oc(CO)cc(=O)c2O)C1` (configuration not stated)?
HNF4A DNA FP: 2; Rin1-Abl PPI inh: 6; Neddyl block: 6; Rpn11 inh: -2; CSN deneddyl inh: -1
